The values below come from ChEMBL document CHEMBL3046221, “Asymmetric chloronicotinyl insecticide, 1-[1-(6-chloro-3-pyridyl)ethyl]-2-nitroiminoimidazolidine: preparation, resolution and biological activities toward insects and their nerve preparations” (Biosci Biotechnol Biochem, 2003).

The target in test [1] is T1, Nicotinic acetylcholine receptor alpha 5 subunit (Musca domestica, UniProt A9XFY4).
T1 sequence (A9XFY4 whole entry): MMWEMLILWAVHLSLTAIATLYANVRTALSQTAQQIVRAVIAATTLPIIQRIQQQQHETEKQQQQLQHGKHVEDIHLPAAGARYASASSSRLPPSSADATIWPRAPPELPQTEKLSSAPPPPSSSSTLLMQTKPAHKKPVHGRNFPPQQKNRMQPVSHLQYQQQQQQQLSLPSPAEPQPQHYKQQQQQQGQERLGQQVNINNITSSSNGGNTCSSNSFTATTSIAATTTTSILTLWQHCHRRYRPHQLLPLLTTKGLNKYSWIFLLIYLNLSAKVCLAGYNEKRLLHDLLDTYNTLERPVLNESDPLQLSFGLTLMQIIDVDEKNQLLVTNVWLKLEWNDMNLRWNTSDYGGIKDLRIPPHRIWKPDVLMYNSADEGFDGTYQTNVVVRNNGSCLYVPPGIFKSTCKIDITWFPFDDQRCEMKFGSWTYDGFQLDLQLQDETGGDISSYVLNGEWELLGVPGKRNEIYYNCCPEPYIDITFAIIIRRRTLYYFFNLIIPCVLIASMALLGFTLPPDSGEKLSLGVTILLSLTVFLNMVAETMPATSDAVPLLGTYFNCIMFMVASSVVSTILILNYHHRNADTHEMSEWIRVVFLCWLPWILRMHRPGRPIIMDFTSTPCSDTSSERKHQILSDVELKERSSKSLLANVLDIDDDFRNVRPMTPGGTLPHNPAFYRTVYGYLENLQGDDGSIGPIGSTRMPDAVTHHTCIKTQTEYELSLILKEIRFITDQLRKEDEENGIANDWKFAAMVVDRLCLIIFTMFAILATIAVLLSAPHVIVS
In words: Displacement of [3HIMI from nicotinic acetylcholine receptor in Musca domestica (house fly) head membranes incubated for 60 min by liquid scintillation counting method. Also noted: species or system Membrane. The essentials: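 Housefly heads homogenized in pH 7.4 phosphate/sucrose/EDTA buffer; 700 g and 125,000 g spins; pellet resuspended in pH 7.4 phosphate, 50 mM NaCl, 0.1% Triton X-100. Membranes (3 mg/ml protein) preincubated with compound in DMSO 3-5 min at 24°C, then [3H]imidacloprid 10 nM final, 60 min at 24°C. GF/B filtration; IC50 for inhibition of specific binding.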

In another test the test system is Periplaneta americana. In words: Neuroblocking potency against Periplaneta americana (American cockroach) abdominal central nerve cord assessed as compound concentration at which the frequency first reduced below 10 counts/30 secs […] by electrophysiologt method. The class given is functional.
Test [2] deals with Musca domestica. In words: Insecticidal activity against female Musca domestica (house fly) administered through injection into dorsal side of thorax measured 1 hr post dose. In kind it is functional.
In test [3] the test system is Musca domestica. In words: Insecticidal activity against female Musca domestica (house fly) administered through injection into dorsal side of thorax pre-treated with 0.2% w/v NIA and 0.2% w/v PB before compound injection measured 1 hr post dose. In kind it is functional. The essentials: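 Female houseflies anesthetized with CO2 were given 1 µl methanol with NIA 0.2% and PB 0.2% (w/v) topically on the abdomen. After 1 h at 25°C, 0.22 µl of compound in 50% aqueous ethanol at various concentrations was injected. Dead or paralyzed flies were counted 1 h later at 25°C, and ED50 (mol/insect) was derived by probit analysis.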

In the case of `Clc1ccc([C@H]2C[C@@H]3CC[C@H]2N3)cn1` [(-)-EPIBATIDINE], the IC50 (as a rule, the midpoint of a concentration-inhibition curve) in test [1] was 1340 nM.
Still for that read-out and setting: in the case of `Clc1ccc([C@@H]2C[C@H]3CC[C@@H]2N3)cn1` [(+)-EPIBATIDINE] it was 2790 nM; in that of `CN1CCC[C@@H]1c1cccnc1` [R-NICOTINE], 422000 nM.
Take `O=[N+]([O-])/N=C1\NCCN1Cc1ccc(Cl)nc1` [IMIDACLOPRID]: the Activity in the test with Periplaneta americana was found to be 2.3 µM. The ED50 came to 2.2 fmol with Musca domestica [2] and 0.26 fmol with Musca domestica [3].
`C[C@@H](c1ccc(Cl)nc1)N1CCN/C1=N\[N+](=O)[O-]` [(S)-METHYL-IMIDACLOPRID] had an IC50 in test [1] of 190 nM. Moreover, in the test with Periplaneta americana, the Activity was determined as 5.9 µM. Moreover, the ED50 with Musca domestica [2] is 45 fmol; with Musca domestica [3], 1.1 fmol.
In the same order, the values of `C[C@H](c1ccc(Cl)nc1)N1CCN/C1=N\[N+](=O)[O-]` [(R)-METHYL-IMIDACLOPRID] are 950 nM, 73 µM, 55 fmol and 2.3 fmol.
In turn, `CC(c1ccc(Cl)nc1)N1CCN/C1=N\[N+](=O)[O-]` (racemic) [(R,S)-METHYL-IMIDACLOPRID] returned a 50% inhibitory concentration (IC50) in test [1] of 210 nM. Further, the Activity in the test with Periplaneta americana came out at 15 µM. Also, the ED50 with Musca domestica [2] is given as 26 fmol; in the test on Musca domestica [3], 1.7 fmol.
As for `CN1CCC[C@H]1c1cccnc1` [NICOTINE], in test [1], the IC50 was 11900 nM.
